Structures are written as SMILES. Active and inactive are the calls of the source. No cut-off for these calls is given here.

These results are taken from ChEMBL document CHEMBL3271936, “Biologically oriented organic sulfur chemistry. 14. Antiinflammatory properties of some aryl sulfides, sulfoxides, and sulfones” (J Med Chem, 1976).

For series [1], the system named is Mus musculus. Description: Toxicity in mouse assessed as mortality at >= 0.3 g/kg, ip. Format: organism-based. To be noted: in vivo, 300 mg/kg. A digest of the protocol: (§1)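 Mice dosed intraperitoneally at two dose levels, three animals per compound (rarely two). The approximate lethal range was taken as survival at the lower dose and death at the higher, in g/kg. Dose brackets were 0.1–0.3, 0.3–1.0, and >1.0.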

Series [2] deals with Rattus norvegicus. The series can be described thus: Antiinflammatory activity in Holtzman rat assessed as inhibition of carrageenan-induced paw edema at 50 mg/kg, po administered at 0.5 and 2.5 hrs prior to carrageenan-challenge relative to control. To be noted: Holtzmann. Format: functional. The gist of the method: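 Carrageenan paw-edema assay in male or female Holtzman rats (180–190 g), five per group. Compound given orally at 50 mg/kg twice, at 2.5 h and 0.5 h before carrageenan injection into the hind paw. Inhibition of edema is expressed as percent versus controls.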

The subject of series [3] is Rattus norvegicus. Description: Antiinflammatory activity in Holtzman rat assessed as inhibition of UV radiation-induced erythema at 50 mg/kg, po relative to control. To be noted: Holtzmann. Format: functional.
Series [4] has as its system Rattus norvegicus. Description: Antiinflammatory activity in po dosed Holtzman rat assessed as inhibition of UV radiation-induced erythema. Format: functional. To be noted: Holtzmann.
In series [5] the test system is Rattus norvegicus. Description: Antiinflammatory activity in Holtzman rat assessed as inhibition of carrageenan-induced paw edema at 35 mg/kg, po relative to control. Format: functional. To be noted: Holtzmann. (In general: Carrageenan injected into the paw causes an acute inflammation.)
The subject of series [6] is Mus musculus. Description: Antiinflammatory activity in mouse assessed as inhibition of carrageenan-induced edema at 30 mg/kg relative to control. Format: functional.
Series [7] deals with Rattus norvegicus. The series can be described thus: Antiinflammatory activity in specific pathogen-free Alderley Park 1 rat assessed as inhibition of adjuvant-induced swelling at 25 mg/kg/day, po treated for 2 days prior to adjuvant-challenge followed by compound administration for 18 days. Format: functional, organism-based. The gist of the method: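 Adjuvant arthritis assay in rats. Oral dosing at 25 mg/kg per day begins 2 days before adjuvant and continues 18 days after it, for 20 days in total.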

For series [8], the system named is Rattus norvegicus. Description: Antiinflammatory activity in Holtzman rat assessed as inhibition of UV radiation-induced erythema at 25 mg/kg, po relative to control. Format: functional. To be noted: Holtzmann.
For series [9], the system named is Mus musculus. The series can be described thus: Toxicity in mouse assessed as mortality up to 0.3 g/kg, ip. Format: organism-based. To be noted: in vivo, 300 mg/kg. The gist of the method:
as §1

For orientation: inhibition in vivo means how much of the control response was suppressed. As for `O=C(O)c1ccccc1[S+]([O-])c1cccc(C(F)(F)F)c1` (configuration not stated), the Activity entry in the series with Mus musculus [1] is “Toxic”. Also, the inhibition in vivo at 50 mg/kg in the series on Rattus norvegicus [2] was 4%; with Rattus norvegicus [3] it was 2%.
Turning to `CC(C(=O)O)c1ccccc1Sc1ccccc1` (configuration not stated), in the series on Mus musculus [1], the Activity entry is on record as “Toxic”. Moreover, the inhibition in vivo at 50 mg/kg worked out at 14% in the series with Rattus norvegicus [2] and 33% in the series on Rattus norvegicus [3].
With `Cc1cccc(S(=O)(=O)c2ccccc2C(=O)O)c1C`, the Activity entry in the series on Mus musculus [1] is given as “Toxic”. The inhibition in vivo at 50 mg/kg turned out to be 0% in the series on Rattus norvegicus [2] and 27% in the series on Rattus norvegicus [3].
As a reminder, the ED50 is the dose that gives a 50% effect, or the effect in half of the subjects. For `CCCCC1C(=O)N(c2ccccc2)N(c2ccccc2)C1=O` [PHENYLBUTAZONE], the ED50 with Rattus norvegicus [4] was 5 mg/kg. In the series on Rattus norvegicus [2], the inhibition in vivo at 50 mg/kg was 50%.
As for `O=C(O)c1ccccc1S(=O)(=O)c1cccc(C(F)(F)F)c1`, the Activity result in the series with Mus musculus [1] is recorded as “Toxic”. Besides, the inhibition in vivo at 50 mg/kg in the series on Rattus norvegicus [3] turned out to be 23%. In addition, the inhibition in vivo at 35 mg/kg in the series on Rattus norvegicus [5] came to 6%.
For the molecule `O=C(O)c1ccccc1S(=O)(=O)c1ccccc1`, the Activity result in the series on Mus musculus [1] is on record as “Toxic”. The inhibition in vivo at 50 mg/kg amounted to 15% with Rattus norvegicus [2] and 0% in the series with Rattus norvegicus [3].
Consider `CC(C(=O)O)c1ccccc1[S+]([O-])c1ccccc1` (configuration not stated), for which the inhibition in vivo at 50 mg/kg was determined as 8% in the series on Rattus norvegicus [2] and 7% in the series with Rattus norvegicus [3].
Turning to `Cc1cccc([S+]([O-])c2ccccc2C(=O)O)c1C` (configuration not stated), the inhibition in vivo at 50 mg/kg turned out to be 15% in the series on Rattus norvegicus [2] and 0% in the series with Rattus norvegicus [3].
Consider `O=C(O)c1ccccc1[S+]([O-])c1ccccc1` (configuration not stated), for which, in the series with Mus musculus [1], the Activity result is reported as “Toxic”. Moreover, the inhibition in vivo at 50 mg/kg in the series with Rattus norvegicus [2] stood at 19%; in the series on Rattus norvegicus [3], 0%.
Regarding `NCCSSc1ccccc1C(=O)O`, the inhibition in vivo at 30 mg/kg in the series with Mus musculus [6] is 40%.
With `CC(=O)Oc1ccccc1C(=O)O` [ASPIRIN], the inhibition in vivo at 50 mg/kg is below 20% in the series on Rattus norvegicus [2] and 50% in the series with Rattus norvegicus [3].
Turning to `O=C(O)Cc1ccccc1Sc1ccccc1`, the Activity entry in the series with Mus musculus [1] is listed as “Toxic”. Moreover, the inhibition in vivo at 50 mg/kg was 23% in the series on Rattus norvegicus [2] and 51% in the series on Rattus norvegicus [3]. Also, the inhibition result in the series with Rattus norvegicus [7] is “inactive”.
For the molecule `O=C(O)Cc1ccccc1[S+]([O-])c1ccccc1` (configuration not stated), the Activity entry in the series on Mus musculus [1] is “Toxic”. For the same molecule, the inhibition in vivo at 50 mg/kg in the series on Rattus norvegicus [2] came to 30%; in the series with Rattus norvegicus [3], 23%. Moreover, the inhibition entry with Rattus norvegicus [7] was “inactive”.
As to `Cc1cccc(Sc2ccccc2C(=O)O)c1C`, in the series with Mus musculus [1], the Activity entry is recorded as “Toxic”. In addition, the results for the inhibition in vivo at 50 mg/kg in the series with Rattus norvegicus [2] and in the series with Rattus norvegicus [3] were 15% and 26%, respectively.
In the case of `O=C(O)c1ccccc1Sc1cccc(C(F)(F)F)c1`, the inhibition in vivo at 25 mg/kg in the series with Rattus norvegicus [8] is 0%. For the same molecule, the Activity result in the series on Mus musculus [9] is “Non-toxic”. The inhibition in vivo at 50 mg/kg in the series on Rattus norvegicus [2] worked out at 18%; in the series on Rattus norvegicus [3], 43%.
